Data reported in publication PMC8223535 (The Yale Journal of Biology and Medicine, 2021).

Legend:
[1] = system: T. brucei brucei (Lafia strain); assay: In vivo anti-Trypanosoma evaluation in infected rats; design: species or system Trypanosoma brucei brucei in male Wistar rats; conditions: 3.5 mg/kg bw in corn oil, reference drug, data not shown
Method in brief: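 Male Wistar rats (120–130 g, acclimated 14 days) each received 0.2 mL of infected rat blood diluted in 0.9% saline (1 x 102 trypanosomes). Dosing began after the 72-h lag, on the first parasite-positive day. It ran daily for 5 days: test compound at 40 mg/kg bw or diminazene aceturate at 3.5 mg/kg bw, in corn oil. Controls were vehicle-infected and uninfected. Tail-blood smears were counted at ×100, and survival was tracked. n=5, mean ± SEM, ANOVA with Dunnett.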

[2] = cited from earlier work
[3] = system: Trypanosoma congolense IL3000 bloodstream form; assay: In vitro anti-Trypanosoma activity, luminescence-based parasite viability; type: cell-based; conditions: 72 h, 0 to 25 µg/mL
Method in brief: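 T. congolense IL3000 bloodstream forms were kept in HMI-9-type medium (IMDM, 20% FBS, supplements) in air at 33°C. Parasites were seeded at 1 × 10^5 cells/mL with test compound at 0 to 25 µg/mL and incubated 72 h at 33°C. Viability was read by ATP luminescence. Pentamidine was the reference. The 50% value came from a non-linear regression dose-response fit. Triplicates, three independent runs.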

CC(=O)NCC(=O)O.CC(=O)NCC(=O)O.N=C(N)c1ccc(N=NNc2ccc(C(=N)N)cc2)cc1 [diminazene aceturate]
outcome of infected rats (survival) [1]: survived the infection | systemic parasite burden of infected rats [1]: systemic parasite burden cleared

Nc1nc(N)nc(Nc2ccc([As]3SCC(CO)S3)cc2)n1 (centres unmarked) [melarsoprol]
encephalopathy ([2]; patients treated for late-stage trypanosomiasis): more than 10 % of patients | fatal outcomes among encephalopathy cases ([2]; share of the encephalopathy cases): 40%

N=C(N)c1ccc(OCCCCCOc2ccc(C(=N)N)cc2)cc1 [pentamidine]
effect on in vitro growth of T. congolense (in words) [3]: appreciably hindered the in vitro growth of T. congolense
